Consider 98 compounds from ChEMBL document CHEMBL4513216, “Probing the Open Global Health Chemical Diversity Library for Multistage-Active Starting Points for Next-Generation Antimalarials” (ACS Infect Dis, 2020).

The data set is described as follows: Toxicity liver stage against HepG2, at 10uM. The arrangement: test concentration 10 uM, cell line HepG2-A16-CD81EGFP. Type of data set: cell-based. To be noted: human, HepG2-A16-CD81EGFP cells; read-out: INHIBITION
The essentials:
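Uninfected HepG2-A16-CD81EGFP cells, 3 × 10^3 per well, 1536-well, plated on prespotted compound at 10 μM final, parasite-free screening media added to match infected plates; puromycin 10 μM positive, DMSO 0.5% negative; run in parallel with 48 h PbLuc assay at 37 °C, 5% CO2; viability by CellTiter-Glo luminescence, normalized to controls.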
On to `Cc1ccccc1C(C)NC(=O)c1ccc(=O)n(C)c1` (stereo not drawn), for which the cytotoxicity at 10 µM stood at 4.31%.
As for `Cc1cnccc1CN1C[C@@H](O)[C@H](Oc2ccccc2)C1`, the cytotoxicity at 10 µM was found to be 1.85%.
In the case of `Cc1ccc(F)cc1NC(=O)c1[nH]ncc1Br`, the cytotoxicity at 10 µM turned out to be 15.7%.
Next, `c1cc2c(cc1-c1noc3c1CN(C1CCSCC1)CC3)OCO2`: 5.51%; `C[C@@H]1CN(C(=O)c2cc(COc3ccc4c(c3)OCO4)[nH]n2)C[C@H](C)O1`: -6.37%; `CC(C)(C)n1ncc2c1CCCC2NCc1ccc2ncccc2c1` (stereo not drawn): 7.74%.
In the case of `CNc1nc(CNC(=O)Nc2cccc(C(C)OC)c2)cs1` (stereo not drawn), the cytotoxicity at 10 µM was -13.3%.
In the case of `CC(C)(C)OC(=O)N1CCC(C(=O)NCc2cc3ccccc3[nH]2)C1` (stereo not drawn), the cytotoxicity at 10 µM came to 2.34%.
Take `OC(CNC1CCOCC1)c1cccc(OCc2ccccc2)c1` (stereo not drawn): the cytotoxicity at 10 µM was -10.3%.
With `Cn1nccc1-c1cncc(C2CCCN(S(C)(=O)=O)C2)n1` (stereo not drawn), the cytotoxicity at 10 µM stood at 6.62%.
As to `NC(=O)c1cn[nH]c1C1CCCN1C(=O)COc1ccccc1` (stereo not drawn), the cytotoxicity at 10 µM was -3.93%.
On to `CC(C)c1cc(C2CCN(Cc3cc(F)cc(F)c3)CC2)[nH]n1`, for which the cytotoxicity at 10 µM was -7.46%.
Next, `COCCNC(=O)c1ccoc1CN1c2ccccc2CC1C` (stereo not drawn): 5.41%; `COCCN1CCN(c2ccc(C)nn2)Cc2ccc(C)nc21`: -104%.
`O=S(=O)(NC1CCCOC1)c1ccc(C(F)(F)F)nc1` (stereo not drawn): the cytotoxicity at 10 µM was -1.38%.
On to `CC(C)CN(C)Cc1c[nH]nc1-c1ccc(F)cc1F`, for which the cytotoxicity at 10 µM worked out at 2.38%.
In the case of `CC(=O)N1CCN(C(=O)CN2CCc3c(ncn3C3CC3)C2)CC1`, the cytotoxicity at 10 µM was 3.3%.
With `COc1cccc(C(=O)N2C[C@@H](c3ccccc3)[C@@H]3NCCCC[C@@H]32)c1`, the cytotoxicity at 10 µM was -14.1%.
With `CCOCc1nc2c(c(N3CC=CC3)n1)CCN(C1CCOCC1)CC2` the figure was -25.2%.
On to `Cc1cccc(CN2CCS(=O)(=O)[C@@H]3CCN(C(=O)C4CC4)CC[C@@H]32)n1`, for which the cytotoxicity at 10 µM is -3.64%.
With `CC(C)c1nc2n(n1)CC(NCc1ncc(C(C)(C)C)o1)CC2` (stereo not drawn) the figure was -17.8%; with `O=C([C@H]1CCCO1)N1CCc2ncnc(C3CC3)c2CC1`, 4.79%; with `COCCOc1ncccc1C(=O)N(C)c1ccc(OC)nc1`, -44.4%.
With `CN(C)Cc1ccccc1NC(=O)c1ccc(C#N)cc1`, the cytotoxicity at 10 µM stood at 4.2%.
Regarding `Cc1nn(C)c(C)c1C(=O)NC(C)CC(=O)c1cccs1` (stereo not drawn), the cytotoxicity at 10 µM is -5.08%.
With `CC(O)c1cn(Cc2ccc(F)cc2)nn1` (stereo not drawn) the figure was 4.78%; with `CC(=O)c1cc(CN2CCCCC2c2nc3cc(F)ccc3[nH]2)cs1` (stereo not drawn), -1.08%; with `CCOc1nn(CC)cc1-c1nnc(SCc2cccnc2)n1C`, 5.97%.
`c1coc(-c2nc(CNCCn3cccn3)cs2)c1`: the cytotoxicity at 10 µM is -13.8%.
`O=C(NCCC1CCN(CC(F)(F)F)CC1)C1CCOC1` (stereo not drawn): the cytotoxicity at 10 µM was 5.69%.
For `CNc1ncccc1C(=O)N1CCC2(CCN(C)C2)CC1`, the cytotoxicity at 10 µM was 0.521%.
With `O=C(Cc1c[nH]c(=O)[nH]c1=O)N1CCCCC1CCc1cccc(O)c1` (stereo not drawn), the cytotoxicity at 10 µM stood at 14.5%.
As to `CC(O)(CNS(=O)(=O)Cc1ccon1)c1ccsc1` (stereo not drawn), the cytotoxicity at 10 µM turned out to be 2.76%.
Take `FC(F)(F)Oc1cccc(CNC[C@H]2Cn3ccnc3CO2)c1`: the cytotoxicity at 10 µM was 2.21%.
For the compound `Cn1ccnc1CCNS(=O)(=O)c1cccc(Br)c1`, the cytotoxicity at 10 µM was found to be 4.95%.
Turning to `Cc1ccc2c(c1)C1(CCNCC1)CN2C(=O)C(C)C`, the cytotoxicity at 10 µM was -77%.
Turning to `CC(C)N(Cc1nc2c(cnn2C)c(=O)[nH]1)c1ccccc1`, the cytotoxicity at 10 µM was -12.6%.
Take `CCC(Nc1nccc(C2CCCC2)n1)c1ccncc1` (stereo not drawn): the cytotoxicity at 10 µM is -63.8%.
Regarding `CC(C)NC(=O)N1CCC2(CC1)C(=O)NCCN2Cc1ccccc1`, the cytotoxicity at 10 µM turned out to be 1.29%.
With `COc1ccccc1N1CCN(Cc2cnc3c(c2)c(C)nn3C)CC1` the figure was -0.949%; with `COc1cc(-c2nc3c([nH]2)CCCNC3=O)ccc1OC(C)C`, 13.3%; with `Cc1ccccc1-c1ncc(CNCc2csc(C(C)C)n2)s1`, 0.264%.
With `CCN(CC)CC(=O)NCCc1csc(N2CCCC2)n1` the figure was 8.55%; with `COc1ccc(CN2CC[C@@H](N)[C@@H](OC)C2)cc1Cn1cncn1`, -3.7%; with `CC(=O)N1CCN(c2cc(N3CCOCC3)cnn2)CC1`, -7.09%.
As to `CC(C)C(C(=O)N1CCCN(c2cccnn2)CC1)n1cncn1` (stereo not drawn), the cytotoxicity at 10 µM was -20.7%.
`O=C1CC(c2ccco2)c2sc(C(=O)O)c(-c3ccccc3)c2N1` (stereo not drawn): the cytotoxicity at 10 µM is 19.1%.
Consider `CC(C)C1CN(C(=O)c2cc(F)cc3[nH]cnc23)CCS1` (stereo not drawn), for which the cytotoxicity at 10 µM was determined as 1.97%.
Consider `CCCC12CN3CC(CCC)(CN(C1)C3c1[nH]c(=O)[nH]c(=O)c1C)C2=O` (stereo not drawn), for which the cytotoxicity at 10 µM was 4.17%.
Turning to `CN1CCOC(C)(C(=O)N2CCSCC2)C1` (stereo not drawn), the cytotoxicity at 10 µM is -9.71%.
Next, `COCCN1CC(=O)N2CC[C@@H](O)C[C@H]2C1=O`: -8.03%; `Cc1ccc(CCCC(=O)N2CCN(C3CCCN(C)C3)CC2)s1` (stereo not drawn): 5.82%; `Cc1ccc(C(=O)NCc2ccnc(C3CCCOC3)n2)s1` (stereo not drawn): 5.29%.
For the compound `Cc1ccccc1CN(C)C(=O)CN1CCOC(Cn2cncn2)C1` (stereo not drawn), the cytotoxicity at 10 µM was -1.07%.
Consider `COc1ccc(C)cc1CC(=O)N1CCN(CC(C)O)CC1` (stereo not drawn), for which the cytotoxicity at 10 µM was -8.65%.
On to `Cc1nc(N2CCCC(N3CCCC3)C2)c2cnn(C)c2n1` (stereo not drawn), for which the cytotoxicity at 10 µM is -4.07%.
As to `COc1cccc(CNCc2ccc(F)cc2Cl)c1O`, the cytotoxicity at 10 µM is -3.3%.
With `Cc1cc(-c2cnc(NC3CCCC3)nc2-c2ccoc2C)on1` the figure was 45.7%; with `CN(CCCc1ccccc1)C(=O)CCc1nc(-c2nnc[nH]2)no1`, -44.8%; with `O=C(c1ccc(N2CCCCCC2)nn1)N1CCc2ccccc21`, -8.04%.
For the compound `CSc1ccc(NCC(=O)NC(=O)NCC(F)(F)F)cc1F`, the cytotoxicity at 10 µM is -7.91%.
With `CN(C)CCCN1CC2(CCN(C(=O)C3(C)CCCCO3)CC2)OC1=O` (stereo not drawn) the figure was -8.76%.
As to `CN(C)CCNc1cc(-c2ccccc2C(N)=O)c2cc[nH]c2n1`, the cytotoxicity at 10 µM was 0.343%.
Take `NC1(c2nc(C(F)(F)F)cc(=O)[nH]2)CCCC1`: the cytotoxicity at 10 µM was 19.1%.
As for `Nc1cc2c(nn1)CCN(C(=O)c1csc(-c3cccs3)n1)C2`, the cytotoxicity at 10 µM was -1.32%.
`Oc1nc(N2CCCC2)nc2nccc(-c3ccccn3)c12`: the cytotoxicity at 10 µM came out at 1.36%.
On to `Cc1ccc(CN2CC3(CCN(C(=O)c4cccnc4)C3)C2)o1`, for which the cytotoxicity at 10 µM was -79.6%.
Turning to `Cc1cccc(C(C)CNC(=O)N2CCOCC3(CCOCC3)C2)c1` (stereo not drawn), the cytotoxicity at 10 µM turned out to be 8.84%.
With `Cc1cc(-n2c(C)cn(CN(C)C3CCS(=O)(=O)C3)c2=O)no1` (stereo not drawn) the figure was -0.872%; with `CC(=O)N1CC(C)CN(C(=O)c2cscn2)c2ccccc21` (stereo not drawn), 1.98%; with `Cc1nc2c(c(N(C)CC3Cc4ccccc4CN3C)n1)CCNCC2` (stereo not drawn), -29%.
On to `Cc1cc(C(=O)N2CCCC2c2noc(C)n2)[nH]n1` (stereo not drawn), for which the cytotoxicity at 10 µM is -18.7%.
`COc1ccc(Cl)cc1NCc1cc(C)on1`: the cytotoxicity at 10 µM is -7.13%.
Turning to `CC(C)N1CCC(CC(=O)NC(C(=O)O)c2ccc(F)cc2)CC1` (stereo not drawn), the cytotoxicity at 10 µM was found to be 0.0453%.
Consider `O=C(O)CCn1nc(C(F)(F)F)c(Cl)c1C1CC1`, for which the cytotoxicity at 10 µM is 8.63%.
`N[C@@H]1CC[C@H](C(=O)NCc2ccc3nonc3c2)C1`: the cytotoxicity at 10 µM was -5.35%.
Next, `O=C(CN1CCCC1Cn1cncn1)Nc1nccs1` (stereo not drawn): 4.1%; `CCc1nc(C2CCCN2Cc2nnc(C3CC3)o2)no1` (stereo not drawn): -13.2%.
As to `COc1ccc(CN2C[C@H]3CC[C@@H](C2)N(S(C)(=O)=O)C3)cc1`, the cytotoxicity at 10 µM was -5.75%.
Consider `CC(C)[C@@H]1CN(c2ncc(F)cn2)C[C@H]1NC(=O)N(C)C`, for which the cytotoxicity at 10 µM was -4.03%.
`O=C(NCCc1ccccn1)N1CCOC(c2ccccc2Cl)C1` (stereo not drawn): the cytotoxicity at 10 µM is -7.75%.
With `Cc1ccc(C(=O)N2CCC3(CC2)COCCN(S(C)(=O)=O)C3)cc1C` the figure was 3.27%; with `COc1ncccc1CNC(=O)Nc1cc(C)nn1C`, -5.13%.
As for `CCc1nccn1CC(=O)Nc1cccc(C(=O)N(C)C)c1`, the cytotoxicity at 10 µM was -6.77%.
Turning to `CN(C)c1cc2c(nn1)CCN(C(=O)C1Cc3ccccc3S1)C2` (stereo not drawn), the cytotoxicity at 10 µM was -9.52%.
With `N#Cc1ccccc1N1CCN(CCC(=O)N2CCOCC2)CC1`, the cytotoxicity at 10 µM came to 10%.
With `CCc1noc(CN(C)CC(c2cccs2)N2CCOCC2)n1` (stereo not drawn) the figure was -4.56%.
For the compound `COCCn1ccc2c(C(=O)O)cccc21`, the cytotoxicity at 10 µM was -3.37%.
Consider `Cc1cccc(CNc2ccc(C(=O)N3CCC(CO)CC3)cc2)c1`, for which the cytotoxicity at 10 µM stood at 18.9%.
With `Cn1nc(CN2CCCC2)c2c1CN(C(=O)c1cnccn1)CC2` the figure was -147%; with `Cc1c(Br)cnn1CC(=O)Nc1ccon1`, 10.8%; with `Cc1cc(O)cc2c(=O)oc(CC(C)O)cc12` (stereo not drawn), 0.346%.
With `COCCN1CCC(Cc2cncc(-c3ccc(C(=O)O)cc3)n2)C1` (stereo not drawn) the figure was -0.413%.
On to `Cc1ccc(CN2CCC3(CCC(C(=O)N(C)C)O3)CC2)o1` (stereo not drawn), for which the cytotoxicity at 10 µM is -2.63%.
Regarding `Oc1ccc(N2CCC(Cc3ccccc3)CC2)nn1`, the cytotoxicity at 10 µM was determined as 45.4%.
As to `CCCNc1nc(CS(=O)(=O)c2ccccc2)cs1`, the cytotoxicity at 10 µM was found to be 0.939%.
Regarding `O=C1CC2(CCN(Cc3ccoc3)C2)CN1c1cncnc1` (stereo not drawn), the cytotoxicity at 10 µM was -69.4%.
In the case of `CC(NCc1cccc(S(=O)(=O)N(C)C)c1)c1cccnc1` (stereo not drawn), the cytotoxicity at 10 µM is 1.56%.
